Test results published in PMC6172068 (Cancer Science, 2018).
Marks after values point to notes of the source that are not given here.

Assay: Safety and tolerability
Type: in vivo, Japanese patients
How it was run: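 In this open-label study, once-daily oral dosing escalated 20–300 mg/d by Bayesian continual reassessment. DLTs were judged from Cycles 0 and 1, and MTD/RD came from the posterior mean DLT rate plus investigator assessment. Treatment-emergent AEs were graded by NCI-CTCAE v4.0 for seriousness, duration and relatedness. The safety analysis set comprised all patients given ≥1 dose.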

CCc1nc(C(N)=O)c(Nc2ccc(N3CCC(N4CCN(C)CC4)CC3)c(OC)c2)nc1NC1CCOCC1 [gilteritinib]
AEs leading to discontinuation of the study drug (20 mg (n = 1)): 0 n (%) | Any AE (20 mg (n = 1)): 1 (100%) n (%) | Deaths (20 mg (n = 1)): 0 n (%) | Drug-related AE (20 mg (n = 1)): 1 (100%) n (%) | Drug-related AEs leading to discontinuation of the study drug (20 mg (n = 1)): 0 n (%) | Drug-related grade ≥3 AEs (20 mg (n = 1)): 0 n (%) | Drug-related serious AEs (20 mg (n = 1)): 0 n (%) | Grade ≥3 AEs (20 mg (n = 1)): 1 (100%) n (%) | Serious AE: Acute cholangitis (20 mg (n = 1)): 0 n (%) | Serious AE: Bronchopneumonia (20 mg (n = 1)): 0 n (%) | Serious AE: Bronchopulmonary aspergillosis (20 mg (n = 1)): 0 n (%) | Serious AE: Cardiomyopathy (20 mg (n = 1)): 0 n (%) | Serious AE: Device-related infection (20 mg (n = 1)): 0 n (%) | Serious AE: Edema (20 mg (n = 1)): 0 n (%) | Serious AE: Febrile neutropenia (20 mg (n = 1)): 0 n (%) | Serious AE: Increased level of fibrin degradation products (20 mg (n = 1)): 0 n (%) | Serious AE: Pneumonia (20 mg (n = 1)): 0 n (%) | Serious AE: Sepsis (20 mg (n = 1)): 0 n (%) | Serious AE: Subdural hematoma (20 mg (n = 1)): 0 n (%) | Serious AEs (20 mg (n = 1)): 0 n (%) | AEs leading to discontinuation of the study drug (40 mg (n = 4)): 1 (25%) n (%) | Any AE (40 mg (n = 4)): 4 (100%) n (%) | Deaths (40 mg (n = 4)): 0 n (%) | Drug-related AE (40 mg (n = 4)): 3 (75%) n (%) | Drug-related AEs leading to discontinuation of the study drug (40 mg (n = 4)): 1 (25%) n (%) | Drug-related grade ≥3 AEs (40 mg (n = 4)): 1 (25%) n (%) | Drug-related serious AEs (40 mg (n = 4)): 1 (25%) n (%) | Grade ≥3 AEs (40 mg (n = 4)): 2 (50%) n (%) | Serious AE: Acute cholangitis (40 mg (n = 4)): 0 n (%) | Serious AE: Bronchopneumonia (40 mg (n = 4)): 0 n (%) | Serious AE: Bronchopulmonary aspergillosis (40 mg (n = 4)): 0 n (%) | Serious AE: Cardiomyopathy (40 mg (n = 4)): 0 n (%) | Serious AE: Device-related infection (40 mg (n = 4)): 1 (25%) n (%) | Serious AE: Edema (40 mg (n = 4)): 1 (25%) n (%) | Serious AE: Febrile neutropenia (40 mg (n = 4)): 0 n (%) | Serious AE: Increased level of fibrin degradation products (40 mg (n = 4)): 0 n (%) | Serious AE: Pneumonia (40 mg (n = 4)): 1 (25%) n (%) | Serious AE: Sepsis (40 mg (n = 4)): 0 n (%) | Serious AE: Subdural hematoma (40 mg (n = 4)): 0 n (%) | Serious AEs (40 mg (n = 4)): 1 (25%) n (%) | AE resulting in permanent discontinuation: pneumonia (40 mg/d): 1 n | AEs leading to discontinuation of the study drug (80 mg (n = 4)): 1 (25%) n (%) | Any AE (80 mg (n = 4)): 4 (100%) n (%) | Drug-related AE (80 mg (n = 4)): 3 (75%) n (%) | Drug-related AEs leading to discontinuation of the study drug (80 mg (n = 4)): 1 (25%) n (%) | Drug-related grade ≥3 AEs (80 mg (n = 4)): 1 (25%) n (%) | Drug-related serious AEs (80 mg (n = 4)): 1 (25%) n (%) | Grade ≥3 AEs (80 mg (n = 4)): 2 (50%) n (%) | Serious AE: Acute cholangitis (80 mg (n = 4)): 1 (25%) n (%) | Serious AE: Bronchopneumonia (80 mg (n = 4)): 1 (25%) n (%) | Serious AE: Bronchopulmonary aspergillosis (80 mg (n = 4)): 0 n (%) | Serious AE: Cardiomyopathy (80 mg (n = 4)): 0 n (%) | Serious AE: Device-related infection (80 mg (n = 4)): 0 n (%) | Serious AE: Edema (80 mg (n = 4)): 0 n (%) | Serious AE: Febrile neutropenia (80 mg (n = 4)): 0 n (%) | Serious AE: Increased level of fibrin degradation products (80 mg (n = 4)): 0 n (%) | Serious AE: Pneumonia (80 mg (n = 4)): 0 n (%) | Serious AE: Sepsis (80 mg (n = 4)): 1 (25%) n (%) | Serious AE: Subdural hematoma (80 mg (n = 4)): 1 (25%) n (%) | Serious AEs (80 mg (n = 4)): 1 (25%) n (%) | Deaths (80 mg (n = 4), cause of death considered related to the study drug): 1 (25%) ^a n (%) | AE resulting in permanent discontinuation: subdural hematoma (80 mg/d): 1 n | AEs leading to discontinuation of the study drug (120 mg (n = 4)): 0 n (%) | Any AE (120 mg (n = 4)): 4 (100%) n (%) | Deaths (120 mg (n = 4)): 0 n (%) | Drug-related AE (120 mg (n = 4)): 4 (100%) n (%) | Drug-related AEs leading to discontinuation of the study drug (120 mg (n = 4)): 0 n (%) | Drug-related grade ≥3 AEs (120 mg (n = 4)): 1 (25%) n (%) | Drug-related serious AEs (120 mg (n = 4)): 0 n (%) | Grade ≥3 AEs (120 mg (n = 4)): 2 (50%) n (%) | Serious AE: Acute cholangitis (120 mg (n = 4)): 0 n (%) | Serious AE: Bronchopneumonia (120 mg (n = 4)): 0 n (%) | Serious AE: Bronchopulmonary aspergillosis (120 mg (n = 4)): 0 n (%) | Serious AE: Cardiomyopathy (120 mg (n = 4)): 0 n (%) | Serious AE: Device-related infection (120 mg (n = 4)): 0 n (%) | Serious AE: Edema (120 mg (n = 4)): 0 n (%) | Serious AE: Febrile neutropenia (120 mg (n = 4)): 0 n (%) | Serious AE: Increased level of fibrin degradation products (120 mg (n = 4)): 0 n (%) | Serious AE: Pneumonia (120 mg (n = 4)): 0 n (%) | Serious AE: Sepsis (120 mg (n = 4)): 0 n (%) | Serious AE: Subdural hematoma (120 mg (n = 4)): 0 n (%) | Serious AEs (120 mg (n = 4)): 0 n (%) | DLT: grade 3 tumor lysis syndrome (120 mg/d): 1 n | AEs leading to discontinuation of the study drug (200 mg (n = 9)): 2 (22.2%) n (%) | Any AE (200 mg (n = 9)): 9 (100%) n (%) | Deaths (200 mg (n = 9)): 0 n (%) | Drug-related AE (200 mg (n = 9)): 9 (100%) n (%) | Drug-related AEs leading to discontinuation of the study drug (200 mg (n = 9)): 1 (11.1%) n (%) | Drug-related grade ≥3 AEs (200 mg (n = 9)): 4 (44.4%) n (%) | Drug-related serious AEs (200 mg (n = 9)): 2 (22.2%) n (%) | Grade ≥3 AEs (200 mg (n = 9)): 7 (77.8%) n (%) | Serious AE: Acute cholangitis (200 mg (n = 9)): 0 n (%) | Serious AE: Bronchopneumonia (200 mg (n = 9)): 0 n (%) | Serious AE: Bronchopulmonary aspergillosis (200 mg (n = 9)): 1 (11.1%) n (%) | Serious AE: Cardiomyopathy (200 mg (n = 9)): 1 (11.1%) n (%) | Serious AE: Device-related infection (200 mg (n = 9)): 0 n (%) | Serious AE: Edema (200 mg (n = 9)): 0 n (%) | Serious AE: Febrile neutropenia (200 mg (n = 9)): 1 (11.1%) n (%) | Serious AE: Increased level of fibrin degradation products (200 mg (n = 9)): 1 (11.1%) n (%) | Serious AE: Pneumonia (200 mg (n = 9)): 0 n (%) | Serious AE: Sepsis (200 mg (n = 9)): 0 n (%) | Serious AE: Subdural hematoma (200 mg (n = 9)): 1 (11.1%) n (%) | Serious AEs (200 mg (n = 9)): 5 (55.6%) n (%) | AE resulting in permanent discontinuation: elevated blood creatine phosphokinase (200 mg/d): 1 n | AE resulting in permanent discontinuation: delirium (200 mg/d, not considered drug-related): 1 n | AEs leading to discontinuation of the study drug (300 mg (n = 2)): 2 (100%) n (%) | Any AE (300 mg (n = 2)): 2 (100%) n (%) | Deaths (300 mg (n = 2)): 0 n (%) | Drug-related AE (300 mg (n = 2)): 2 (100%) n (%) | Drug-related AEs leading to discontinuation of the study drug (300 mg (n = 2)): 2 (100%) n (%) | Drug-related grade ≥3 AEs (300 mg (n = 2)): 2 (100%) n (%) | Drug-related serious AEs (300 mg (n = 2)): 0 n (%) | Grade ≥3 AEs (300 mg (n = 2)): 2 (100%) n (%) | Serious AE: Acute cholangitis (300 mg (n = 2)): 0 n (%) | Serious AE: Bronchopneumonia (300 mg (n = 2)): 0 n (%) | Serious AE: Bronchopulmonary aspergillosis (300 mg (n = 2)): 0 n (%) | Serious AE: Cardiomyopathy (300 mg (n = 2)): 0 n (%) | Serious AE: Device-related infection (300 mg (n = 2)): 0 n (%) | Serious AE: Edema (300 mg (n = 2)): 0 n (%) | Serious AE: Febrile neutropenia (300 mg (n = 2)): 0 n (%) | Serious AE: Increased level of fibrin degradation products (300 mg (n = 2)): 0 n (%) | Serious AE: Pneumonia (300 mg (n = 2)): 0 n (%) | Serious AE: Sepsis (300 mg (n = 2)): 0 n (%) | Serious AE: Subdural hematoma (300 mg (n = 2)): 0 n (%) | Serious AEs (300 mg (n = 2)): 0 n (%) | AE resulting in permanent discontinuation: elevated lactate dehydrogenase (300 mg/d): 1 n | AE resulting in permanent discontinuation: pneumonia (300 mg/d): 1 n | DLTs: grade 3 elevated blood lactate dehydrogenase, amylase, blood creatine phosphokinase levels, and syncope (300 mg/d): 2 n | patients with a dose decrease (2 patients): 8.3% | patients with dose interruptions (7 patients): 29.2% | Anemia (Grade 1-2, N = 24): 0 n (%) | Bone pain (Grade 1-2, N = 24): 1 (4.2%) n (%) | Constipation (Grade 1-2, N = 24): 4 (16.7%) n (%) | Corneal erosion (Grade 1-2, N = 24): 4 (16.7%) n (%) | Cough (Grade 1-2, N = 24): 3 (12.5%) n (%) | Diarrhea (Grade 1-2, N = 24): 6 (25%) n (%) | Disseminated intravascular coagulation (Grade 1-2, N = 24): 1 (4.2%) n (%) | Dysesthesia (Grade 1-2, N = 24): 2 (8.3%) n (%) | Dysgeusia (Grade 1-2, N = 24): 2 (8.3%) n (%) | ECG prolonged QT interval (Grade 1-2, N = 24): 1 (4.2%) n (%) | Elevated ALT (Grade 1-2, N = 24): 2 (8.3%) n (%) | Elevated AST (Grade 1-2, N = 24): 2 (8.3%) n (%) | Elevated blood creatine phosphokinase (Grade 1-2, N = 24): 6 (25%) n (%) | Elevated blood lactate dehydrogenase (Grade 1-2, N = 24): 7 (29.2%) n (%) | Elevated liver enzymes (ALT, AST, and alkaline phosphatase) (Grade 1-2, N = 24): 9 (37.5%) n (%) | Epistaxis (Grade 1-2, N = 24): 2 (8.3%) n (%) | Febrile neutropenia (Grade 1-2, N = 24): 2 (8.3%) n (%) | Headache (Grade 1-2, N = 24): 4 (16.7%) n (%) | Hematoma (Grade 1-2, N = 24): 2 (8.3%) n (%) | Hypertension (Grade 1-2, N = 24): 5 (20.8%) n (%) | Hypokalemia (Grade 1-2, N = 24): 2 (8.3%) n (%) | Hypotension (Grade 1-2, N = 24): 2 (8.3%) n (%) | Hypoxia (Grade 1-2, N = 24): 2 (8.3%) n (%) | Increased amylase (Grade 1-2, N = 24): 1 (4.2%) n (%) | Insomnia (Grade 1-2, N = 24): 2 (8.3%) n (%) | Lung infection (Grade 1-2, N = 24): 1 (4.2%) n (%) | Nausea (Grade 1-2, N = 24): 4 (16.7%) n (%) | Pleural effusion (Grade 1-2, N = 24): 3 (12.5%) n (%) | Pneumonia (Grade 1-2, N = 24): 1 (4.2%) n (%) | Pyrexia (Grade 1-2, N = 24): 7 (29.2%) n (%) | Rash (Grade 1-2, N = 24): 3 (12.5%) n (%) | Renal impairment (Grade 1-2, N = 24): 5 (20.8%) n (%) | Sepsis (Grade 1-2, N = 24): 1 (4.2%) n (%) | Somnolence (Grade 1-2, N = 24): 3 (12.5%) n (%)
